A short description of assay [1]: Antiplatelet activity against New Zealand white rabbit platelets assessed as inhibition of ADP-induced platelet aggregation at 50 ug/mL treated 2 mins before ADP challenge measured after 4 mins by turbidimetric analysis. The assay is classed as functional. To be noted: Oryctolagus cuniculus. In a few lines:
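Washed platelets from ear-vein blood (acid-citrate dextrose), washed in Ca²⁺-free Tyrode's with BSA, heparin and apyrase, resuspended in Tyrode's with 1 mM Ca²⁺ at 2.5 × 10⁸/mL. Stirred at 900 rpm, preincubated 2 min at 37 °C with compound or vehicle (DMSO, final 0.5%), then challenged with 20 μM ADP. Maximal light-transmission rise within 4 min; inhibition computed versus vehicle.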

The nature of assay [2]: Antiplatelet activity against New Zealand white rabbit platelets assessed as inhibition of collagen-induced platelet aggregation at 50 ug/mL treated 2 mins before collagen challenge measured after 4 mins by turbidimetric analysis. The class given is functional. To be noted: Oryctolagus cuniculus. In a few lines: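 Rabbit washed platelets (EDTA-treated PRP, washed in Ca²⁺-free Tyrode's with BSA, heparin and apyrase at 37 °C for 20 min) were resuspended in 1 mM Ca²⁺ Tyrode's at 2.5 × 10⁸/mL. Compound or DMSO vehicle (final 0.5%) was added for 2 min at 37 °C with 900 rpm stirring before collagen. Read-out was peak transmission increase within 4 min, expressed as inhibition relative to vehicle.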

As to `COc1ccc(/C=C/C(=O)c2cccc(C)c2)c(CN2CCOCC2)c1O`, the values for the inhibition at 50 µg/mL in assay [1] and in assay [2] were 100% and 78%, respectively.

Regarding `CCOc1cc(O)c(C(=O)/C=C/c2sccc2C)cc1CN1CCOCC1`, the inhibition at 50 µg/mL in assay [1] is 32.3%; in assay [2], 0%.

For the compound `C=CCOc1ccc(C(=O)/C=C/c2cc(OC)c(OC)cc2OC)c(O)c1`, the inhibition at 50 µg/mL in assay [1] was 21.6%; in assay [2] it was 0%.

On to `C=CCOc1ccc(C(=O)/C=C/c2cc(OC)c(OC)c(OC)c2)c(O)c1`, for which the inhibition at 50 µg/mL was found to be 70.4% in assay [1] and 43.2% in assay [2].

Turning to `COc1cc(O)c(C(=O)/C=C/c2ccccc2)cc1CN1CCOCC1`, the inhibition at 50 µg/mL in assay [1] worked out at 97.2%; in assay [2], 29.2%.

For the compound `CCOc1cc(O)c(C(=O)/C=C/c2ccccc2)cc1CN1CCOCC1`, the results for the inhibition at 50 µg/mL in assay [1] and in assay [2] were 39.3% and 2.3%, respectively.

`CCOc1cc(O)c(C(=O)/C=C/c2cccnc2)cc1CN1CCOCC1`: the inhibition at 50 µg/mL in assay [1] came out at 100%; in assay [2], 46.9%.

With `Cc1ccsc1/C=C/C(=O)c1ccc(O)c(CN2CCOCC2)c1`, the figures for the inhibition at 50 µg/mL in assay [1] and in assay [2] were 21.4% and 12.5%, respectively.

On to `COc1ccc(/C=C/C(=O)c2ccc(OCC=C(C)C)cc2O)cc1`, for which the inhibition at 50 µg/mL is 25.7% in assay [1] and 17.3% in assay [2].

In the case of `O=C(/C=C/c1ccco1)c1cccc(O)c1CN1CCOCC1`, the inhibition at 50 µg/mL turned out to be 100% in assay [1] and 60.8% in assay [2].

As for `C=CCOc1ccc(C(=O)/C=C/c2ccc(OC)cc2OC)c(O)c1`, the inhibition at 50 µg/mL was 35.2% in assay [1] and 53.4% in assay [2].

For the compound `O=C(/C=C/c1cccnc1)c1ccc(CN2CCOCC2)c(O)c1`, the inhibition at 50 µg/mL in assay [1] is 100%; in assay [2], 95.3%.

As to `O=C(/C=C/c1ccccn1)c1cc(CN2CCOCC2)c(O)c(CN2CCOCC2)c1`, the inhibition at 50 µg/mL in assay [1] turned out to be 100%; in assay [2], 78.6%.

Regarding `Cc1ccsc1/C=C/C(=O)c1cc(CN2CCOCC2)c(O)c(CN2CCOCC2)c1`, the inhibition at 50 µg/mL was found to be 24.9% in assay [1] and 50% in assay [2].

With `O=C(/C=C/c1ccccn1)c1ccc(O)c(CN2CCOCC2)c1O`, the values for the inhibition at 50 µg/mL in assay [1] and in assay [2] were 100% and 12.5%, respectively.

With `COc1ccc(/C=C/C(=O)c2ccc(OCC=C(C)C)cc2O)cc1O`, the inhibition at 50 µg/mL in assay [1] is 23%; in assay [2], 13.4%.

`CC(C)Oc1ccc(C(=O)/C=C/c2cccs2)c(O)c1CN1CCOCC1`: the inhibition at 50 µg/mL worked out at 29% in assay [1] and 3.2% in assay [2].

On to `O=C(/C=C/c1cccnc1)c1ccc(O)c(CN2CCOCC2)c1`, for which the inhibition at 50 µg/mL worked out at 100% in assay [1] and 56.4% in assay [2].

For the compound `COc1cc(O)c(C(=O)/C=C/c2cccnc2)cc1CN1CCOCC1`, the inhibition at 50 µg/mL in assay [1] worked out at 100%; in assay [2], 96.1%.

For `COc1cc(OC)c(OC)cc1/C=C/C(=O)c1ccc(OCC=C(C)C)cc1O`, the inhibition at 50 µg/mL in assay [1] was found to be 15.7%; in assay [2], 4%.

For `COc1ccc(/C=C/C(=O)c2ccc(OCC=C(C)C)cc2O)cc1OC`, the inhibition at 50 µg/mL stood at 24.3% in assay [1] and 10.3% in assay [2].

With `COc1cccc(/C=C/C(=O)c2ccc(OCC=C(C)C)cc2O)c1OC`, the inhibition at 50 µg/mL in assay [1] was determined as 21.3%; in assay [2], 19.7%.

In the case of `O=C(/C=C/c1cccs1)c1cccc(O)c1CN1CCOCC1`, the inhibition at 50 µg/mL in assay [1] was found to be 100%; in assay [2], 83.5%.

As for `COc1ccc(OC)c(/C=C/C(=O)c2ccc(OCC=C(C)C)cc2O)c1`, the inhibition at 50 µg/mL was 22.8% in assay [1] and 14.9% in assay [2].

As for `COc1ccc(C(=O)/C=C/c2ccccn2)c(O)c1CN1CCOCC1`, the values for the inhibition at 50 µg/mL in assay [1] and in assay [2] were 100% and 93.7%, respectively.

On to `C=CCOc1ccc(C(=O)/C=C/c2cc(OC)cc(OC)c2)c(O)c1`, for which the figures for the inhibition at 50 µg/mL in assay [1] and in assay [2] were 30.8% and 13.4%, respectively.

For the compound `COc1ccc(/C=C/C(=O)c2ccco2)c(CN2CCCCC2)c1O`, the inhibition at 50 µg/mL was 100% in assay [1] and 93.7% in assay [2].

With `COc1ccc(/C=C/C(=O)c2ccc(C)cc2)c(CN2CCOCC2)c1O`, the inhibition at 50 µg/mL in assay [1] turned out to be 99.3%; in assay [2], 57.6%.

On to `CC(C)Oc1cc(O)c(C(=O)/C=C/c2cccs2)cc1CN1CCOCC1`, for which the inhibition at 50 µg/mL in assay [1] came to 23.4%; in assay [2] it was 0%.

In the case of `CC(C)=CCOc1ccc(C(=O)/C=C/c2ccccc2)c(O)c1` [CORDOIN], the inhibition at 50 µg/mL in assay [1] came to 16.4%; in assay [2], 6.3%.

In the case of `COc1ccc(/C=C/C(=O)c2ccc(OCC=C(C)C)cc2O)c(OC)c1OC`, the figures for the inhibition at 50 µg/mL in assay [1] and in assay [2] were 21.4% and 12.6%, respectively.

As for `CCOc1cc(O)c(C(=O)/C=C/c2ccccn2)cc1CN1CCOCC1`, the inhibition at 50 µg/mL in assay [1] was 100%; in assay [2] it was 43%.

Turning to `O=C(/C=C/c1ccccn1)c1ccc(CN2CCOCC2)c(O)c1`, the inhibition at 50 µg/mL in assay [1] stood at 100%; in assay [2], 98.4%.

With `O=C(/C=C/c1cccs1)c1ccc(O)c(CN2CCOCC2)c1`, the inhibition at 50 µg/mL was found to be 23.4% in assay [1] and 25% in assay [2].

On to `Cc1ccsc1/C=C/C(=O)c1cccc(O)c1CN1CCOCC1`, for which the results for the inhibition at 50 µg/mL in assay [1] and in assay [2] were 79.1% and 65.5%, respectively.

`CCOc1cc(O)c(C(=O)/C=C/c2ccc(C)o2)cc1CN1CCOCC1`: the inhibition at 50 µg/mL in assay [1] was determined as 16.5%; in assay [2] it was 0%.

On to `COc1ccc(/C=C/C(=O)c2ccc(OCC=C(C)C)cc2O)c(OC)c1`, for which the figures for the inhibition at 50 µg/mL in assay [1] and in assay [2] were 42.7% and 39.2%, respectively.

On to `COc1cc(O)c(C(=O)/C=C/c2ccco2)cc1CN1CCOCC1`, for which the inhibition at 50 µg/mL in assay [1] was 17.2%; in assay [2] it was 19.7%.

Take `CCOc1cc(O)c(C(=O)/C=C/c2ccco2)cc1CN1CCOCC1`: the inhibition at 50 µg/mL in assay [1] came to 22.5%; in assay [2] it was 0%.

Consider `C=CCOc1ccc(C(=O)/C=C/c2cc(OC)ccc2OC)c(O)c1`, for which the results for the inhibition at 50 µg/mL in assay [1] and in assay [2] were 33.6% and 57.2%, respectively.

Consider `COc1ccc(/C=C/C(=O)c2cccnc2)c(CN2CCCCC2)c1O`, for which the inhibition at 50 µg/mL in assay [1] worked out at 100%; in assay [2], 98.4%.

With `O=C(/C=C/c1ccncc1)c1ccc(CN2CCOCC2)c(O)c1`, the inhibition at 50 µg/mL in assay [1] and in assay [2] was 100% each time.

Consider `COc1ccc(/C=C/C(=O)c2cc(CN3CCOCC3)c(OC)cc2O)cc1`, for which the inhibition at 50 µg/mL in assay [1] came out at 36.7%; in assay [2] it was 7.1%.

Turning to `C=CCOc1ccc(C(=O)/C=C/c2ccc(OC)c(OC)c2OC)c(O)c1`, the inhibition at 50 µg/mL was determined as 26.4% in assay [1] and 14.9% in assay [2].

For the compound `O=C(/C=C/c1ccncc1)c1ccc(O)c(CN2CCOCC2)c1`, the results for the inhibition at 50 µg/mL in assay [1] and in assay [2] were 100% and 79.4%, respectively.

For `C=CCOc1ccc(C(=O)/C=C/c2ccc(OC)cc2)c(O)c1`, the inhibition at 50 µg/mL in assay [1] came to 24.9%; in assay [2] it was 5.5%.

On to `C=CCOc1ccc(C(=O)/C=C/c2cccc(OC)c2OC)c(O)c1`, for which the inhibition at 50 µg/mL in assay [1] amounted to 30.8%; in assay [2], 44.7%.

Consider `COc1cc(/C=C/C(=O)c2ccc(OCC=C(C)C)cc2O)cc(OC)c1OC`, for which the inhibition at 50 µg/mL in assay [1] was 27.1%; in assay [2] it was 7.9%.

Consider `C=CCOc1ccc(C(=O)/C=C/c2ccccc2)c(O)c1`, for which the values for the inhibition at 50 µg/mL in assay [1] and in assay [2] were 25.6% and 6.3%, respectively.

As to `O=C(/C=C/c1ccccn1)c1ccc(O)c(CN2CCOCC2)c1`, the inhibition at 50 µg/mL was determined as 99.3% in assay [1] and 63.5% in assay [2].

For the compound `CC(C)=CCOc1ccc(C(=O)/C=C/c2sccc2C)c(O)c1CN1CCOCC1`, the inhibition at 50 µg/mL in assay [1] was found to be 14.2%; in assay [2], 11.1%.

Take `O=C(/C=C/c1ccccc1)c1ccc(O)c(CN2CCOCC2)c1`: the inhibition at 50 µg/mL worked out at 34.2% in assay [1] and 20.3% in assay [2].

Take `C=CCOc1ccc(C(=O)/C=C/c2ccc3c(c2)OCO3)c(O)c1`: the inhibition at 50 µg/mL in assay [1] worked out at 21.4%; in assay [2], 7.9%.

With `COc1ccc(/C=C/C(=O)c2cccs2)c(CN2CCCCC2)c1O`, the inhibition at 50 µg/mL is 100% in assay [1] and 95.2% in assay [2].

Consider `COc1cc(O)c(C(=O)/C=C/c2cccs2)cc1CN1CCOCC1`, for which the inhibition at 50 µg/mL in assay [1] is 26.4%; in assay [2], 11.1%.

For `Cc1ccc(/C=C/C(=O)c2ccc(O)c(CN3CCOCC3)c2)o1`, the inhibition at 50 µg/mL in assay [1] was 12.8%; in assay [2], 0%.

`O=C(/C=C/c1ccccc1)c1cccc(O)c1CN1CCOCC1`: the results for the inhibition at 50 µg/mL in assay [1] and in assay [2] were 100% and 89.8%, respectively.

`COc1cc(/C=C/C(=O)c2ccc(OCC=C(C)C)cc2O)cc(OC)c1`: the values for the inhibition at 50 µg/mL in assay [1] and in assay [2] were 20.7% and 8.7%, respectively.

As for `O=C(/C=C/c1ccco1)c1ccc(O)c(CN2CCOCC2)c1`, the values for the inhibition at 50 µg/mL in assay [1] and in assay [2] were 18.4% and 4.7%, respectively.

As to `CC(C)=CCOc1ccc(C(=O)/C=C/c2ccc3c(c2)OCO3)c(O)c1`, the inhibition at 50 µg/mL in assay [1] amounted to 20%; in assay [2] it was 17.3%.

Turning to `O=C(/C=C/c1ccccn1)c1ccc(CN2CCOCC2)c(O)c1CN1CCOCC1`, the inhibition at 50 µg/mL in assay [1] and in assay [2] was 100% throughout.

The term inhibition denotes the percentage by which the read-out fell short of the control.
